Source: PubChem
Most compounds without a hit are left out; they make up all but 1.4% or so of the library.
CAL PDZ FP-1 = inhibitors of human CAL PDZ peptide binding. AID 602252. inhibition, % at 24.9 µM. hit rate 0.92% among 300,000. purified CAL PDZ, TMR-peptide fluorescence polarization, 1 h;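 active = mean inhibition of at least 30% with at least half of replicates also reaching 30%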;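 note: 0% = DMSO neutral control and 100% = excess unlabeled competitor peptide PRC23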
CAL PDZ FP-2 = inhibitors of human CAL PDZ peptide binding; Q9HD26; purified CAL PDZ, TMR-peptide fluorescence polarization, 1 h; inhibition, % at 20 µM; hit rate 0.02% among 330,000; AID 504414;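 active = highest replicate inhibition of at least 40%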;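 note: plate controls were DMSO neutral control wells for no effect and unlabeled competitor peptide control wells for full effect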
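Material: tagged CAL PDZ domain; buffer or medium: 25 mM sodium phosphate pH 7.4, 150 mM NaCl, TCEP, IgG, Thesit; compound dosing: single point, 20 µM; schedule: 1 h incubation at room temperature before polarization reading; measured by: FP readout, S and P plane fluorescence; read-out basis: percent inhibition from loss of millipolarization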
ARNT TACC3 PPI = ARNT/TACC3 interaction disruption; Q9Y6A5; AlphaScreen His-ARNT PAS-B/GST-TACC3 binding, luminescence; TACC3 fragment carries E629A point mutation; inhibition, % at 9.99 µM; hit rate 0.66% among 390,000; AID 623870;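 active = mean inhibition of replicates at least 50% and at least half of replicates each reaching 50%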;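 note: 0% = complete ARNT plus TACC3 wells and 100% = ARNT alone without TACC3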
Dyrk1A ADPGlo = Dyrk1A (rat) kinase inhibition. hit rate 0.43% among 310,000. inhibition, % at 12.5 µM. ADP-Glo luminescence, NFATc1 peptide. AID 504441; in the data active = inhibition above about 50%;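 note: plate controls were vehicle with enzyme for no effect and no enzyme for full effect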
Numbers without * were called inactive; x = no result given; + = active, no number.

SMILES	CAL PDZ FP-1	CAL PDZ FP-2	ARNT TACC3 PPI	Dyrk1A ADPGlo
NC(=S)N/N=C/c1ccccc1OC(=O)c1cc2ccccc2oc1=O	-7	-2	51*	-1
CCCNC(=O)N(C)C[C@H]1Oc2ncc(C#Cc3ccncc3)cc2C(=O)N([C@H](C)CO)C[C@@H]1C	x	x	12	x
COc1cccc(/C=N/Nc2ccccc2C(=O)O)c1O	81*	0	1	15
Cc1cccc(NC(=O)Cn2cnc3c(oc4ccccc43)c2=O)c1C	-6	62*	-4	6
O=C1c2ccccc2-c2c1cccc2C(=O)N1CCCCC1	-1	x	7	4
Cc1cccc(C)c1OCCOC(=O)c1cccc(S(=O)(=O)N2CCOCC2)c1	-2	-2	-2	0
OC1(C#CCCN2CCCCC2)c2ccccc2-c2ccccc21	50*	12	-1	9
CCc1ccc(NC(=S)NCc2ccccc2)cc1	49*	-1	-9	x
Nc1nc(SCC(=O)c2ccc(Cl)cc2)c2ncn(C3OC(CO)C(O)C3O)c2n1 (configuration not stated)	53*	7	2	-4
CNC(=O)C[C@@H]1CC[C@@H]2[C@@H](COc3ccc(NC(=O)Nc4ccc(F)c(F)c4)cc3C(=O)N2C)O1	x	x	-8	x
O=C(CCS(=O)(=O)c1ccc(F)cc1)Nc1nc(-c2ccccn2)cs1	-4	-2	60*	-2
COc1cc(OC)c(OC)cc1/C=N/NC(=O)CC1C(=O)NN=C1C (configuration not stated)	36*	-4	-3	0
CCN(CC(=O)Nc1c(F)cccc1F)C(=O)CSCC(=O)Nc1cccc(C)c1	78*	0	7	-2
Cc1noc(C)c1S(=O)(=O)N(C)C[C@H]1Oc2ccc(NC(=O)Nc3ccc4c(c3)OCO4)cc2C(=O)N([C@@H](C)CO)C[C@H]1C	x	x	5	x
C[C@H]1CN([C@@H](C)CO)C(=O)c2cccc(NC(=O)c3ccncc3)c2O[C@@H]1CN(C)C(=O)Nc1ccc(C(F)(F)F)cc1	x	x	7	x
CC(C)n1ncc2c(C(=O)NCC(=O)Nc3ccccc3Br)cc(C3CC3)nc21	46*	0	-4	4
CC(=O)NCCNC(=O)c1oc2ccccc2c1CSc1ncn[nH]1	72*	-1	1	x
CC(C)NC(=O)N1CCCCN2[C@@H](CO)[C@@H](c3ccc(C#CC4CC4)cc3)[C@@H]2C1	x	x	0	x
CCOc1ccc(/C=N/NC(=O)CN2CCCCCCC2)cc1	-3	-2	1	0
Cc1cc(C)n(-c2ccc(C(=O)OCC(=O)NCc3ccco3)cc2)n1	40*	x	7	x
Cc1cc(NC(=O)c2c(Br)c(C)nn2C)no1	83*	0	-6	-1
COc1ccc(NC(C)=O)cc1NC(=O)CSc1nnc(-c2ccccn2)n1C	-2	x	19	-7
CCOC(=O)c1c(C)c(C(=O)NCc2ccccn2)c(C)n1CC	x	1	48*	-3
CCC(=O)N1[C@H](CO)[C@@H]2c3ccccc3N(C(=O)c3cccc(OC)c3)C[C@@H]21	x	x	-4	x
CCCN(C)C[C@H]1OCCCC[C@H](C)Oc2ccc(NC(=O)CCC(F)(F)F)cc2C(=O)N([C@H](C)CO)C[C@H]1C	x	x	-4	x
SMILES	CAL PDZ FP-1	CAL PDZ FP-2	ARNT TACC3 PPI	Dyrk1A ADPGlo
CCOC(=O)N1CCC(Nc2c(Nc3ccc(F)cc3)c(=O)c2=O)CC1	59*	0	5	-5
CN1[C@@H]2c3ccc(C4=CCCCC4)c(=O)n3C[C@@H]2[C@@H](CO)[C@@H]1C(=O)NCc1ccccc1	x	x	2	x
COc1ccccc1C(=O)Nc1ccc2c(c1)OC[C@H](C)N(C)C[C@@H](C)[C@@H](OC)CN(C)C2=O	x	x	35	x
Oc1ccc(N=Nc2c(O)ccc3ccccc23)cc1	-3	1	8	-2
C[C@@H]1CN([C@@H](C)CO)C(=O)c2cc(NC(=O)CCC(F)(F)F)ccc2O[C@H]1CN(C)Cc1ccccc1	x	x	-10	x
C[C@@H]1CN([C@H](C)CO)C(=O)c2cc(NS(=O)(=O)c3ccccc3)ccc2O[C@@H](C)CCCCO[C@@H]1CN(C)S(=O)(=O)c1cn(C)cn1	x	x	-14	x
O=C(NCCc1ccccc1)C1CCC(CNS(=O)(=O)c2ccc(F)cc2)CC1 (configuration not stated)	41*	0	-3	-1
CO[C@@H]1CN(C)C(=O)c2ccc(NC(=O)C3CCCC3)cc2OC[C@@H](C)N(C(=O)CC2CC2)C[C@@H]1C	x	x	-7	x
O=[N+]([O-])C(=C1Nc2ccccc2N1)/C(Cl)=C(/Cl)Br	0	-3	61*	-53
Cn1cccc1-c1cc(C(=O)O)[nH]n1	41*	0	-2	3
CO[C@H]1CN(C)C(=O)c2cc(NC(=O)C3CC3)ccc2OC[C@H](C)N(CC2CC2)C[C@@H]1C	x	x	-9	x
CCN(CC)C(=O)CN1C(=O)c2cccc3cccc1c23	37*	x	-13	-1
CC(=O)N(C)C[C@@H]1Oc2cc(C#Cc3ccccc3)ccc2S(=O)(=O)N([C@H](C)CO)C[C@@H]1C	x	x	3	x
CCOc1ccc(OCC)c(NC(=O)C2CCCN(S(=O)(=O)c3c(C)noc3C)C2)c1 (configuration not stated)	33*	-5	12	-2
CC(C)[C@H](NC(=O)OC(C)(C)C)C(=O)N/N=C/c1ccc2nccnc2c1	70*	-1	-2	-2
CC(C)c1cn(CC[C@@H]2CC[C@H](NC(=O)c3cccc(F)c3)[C@@H](CO)O2)nn1	x	x	0	x
COc1ccc(CCC(=O)Nc2ncc(C)s2)cc1OC	50*	-1	11	-1
CC(C)=CC(=O)Nc1cccc(S(=O)(=O)NC2=NCCCCC2)c1	47*	1	-1	-2
COCC(=O)N(C)C[C@H]1Oc2ncc(C#Cc3ccc(OC)cc3)cc2C(=O)N([C@H](C)CO)C[C@H]1C	x	x	-7	x
CC(=NNc1nc2ccccc2s1)c1ccncn1	-3	1	70*	x
CCN(C(=O)CCc1ccccc1)C1CCCCC1	64*	0	-15	-1
Cn1c(C(=O)NCC2CCCO2)cc2c(=O)[nH]c3ccccc3c21 (configuration not stated)	-5	x	-2	48
CC1CCN(C(=O)Cn2cc3c(n2)CCCC3)CC1	x	-1	47*	4
Cc1ccc(S(=O)(=O)N[C@@H]2CC[C@H](CC(=O)NC3CCCCC3)O[C@@H]2CO)cc1	x	x	-3	x
O=C(CN1C(=O)C2C3C=CC(C3)C2C1=O)OCC(=O)c1ccccc1 (configuration not stated)	-2	-2	x	x
SMILES	CAL PDZ FP-1	CAL PDZ FP-2	ARNT TACC3 PPI	Dyrk1A ADPGlo
COC(=O)CSc1nnc(CNC(=O)c2ccc(OC)c(OC)c2)n1C	38*	-2	-2	x
Cc1noc(C)c1S(=O)(=O)Nc1ccc2c(c1)C(=O)N([C@H](C)CO)C[C@H](C)[C@H](CN(C)Cc1ccc(Oc3ccccc3)cc1)O2	x	x	1	x
CO[C@@H]1CN(C)C(=O)c2cc(NC(=O)C3CCOCC3)ccc2OC[C@@H](C)N(S(=O)(=O)c2ccc(C)cc2)C[C@H]1C	x	x	1	x
COc1ccc(CN2CCNC(=O)C2CC(=O)NC2CCCCCCC2)cc1OC (configuration not stated)	55*	0	2	0
O=S1(=O)N=C(N2CCOCC2)c2ccccc21	0	0	26	6
Cc1nc(SCC(=O)N2CCN(c3ccccc3)CC2)c2oc3ccccc3c2n1	64*	-1	3	4
C[C@H](CO)N1C[C@H](C)[C@@H](CN(C)S(=O)(=O)c2cccs2)OCCCC[C@H](C)Oc2ccc(NC(=O)CCC(F)(F)F)cc2C1=O	x	x	-22	x
